pIC50: −log10 of the molar value.
How the values were obtained:
[1] = molecular target: T1, Sodium- and chloride-dependent glycine transporter 2 (Homo sapiens, UniProt Q9Y345); test: Inhibition of recombinant human GlyT2 expressed in HEK293 cells assessed as reduction in [14C]glycine uptake after 2 hrs by microbeta scintillation counting method; format: cell-based
T1 sequence (Q9Y345 whole entry): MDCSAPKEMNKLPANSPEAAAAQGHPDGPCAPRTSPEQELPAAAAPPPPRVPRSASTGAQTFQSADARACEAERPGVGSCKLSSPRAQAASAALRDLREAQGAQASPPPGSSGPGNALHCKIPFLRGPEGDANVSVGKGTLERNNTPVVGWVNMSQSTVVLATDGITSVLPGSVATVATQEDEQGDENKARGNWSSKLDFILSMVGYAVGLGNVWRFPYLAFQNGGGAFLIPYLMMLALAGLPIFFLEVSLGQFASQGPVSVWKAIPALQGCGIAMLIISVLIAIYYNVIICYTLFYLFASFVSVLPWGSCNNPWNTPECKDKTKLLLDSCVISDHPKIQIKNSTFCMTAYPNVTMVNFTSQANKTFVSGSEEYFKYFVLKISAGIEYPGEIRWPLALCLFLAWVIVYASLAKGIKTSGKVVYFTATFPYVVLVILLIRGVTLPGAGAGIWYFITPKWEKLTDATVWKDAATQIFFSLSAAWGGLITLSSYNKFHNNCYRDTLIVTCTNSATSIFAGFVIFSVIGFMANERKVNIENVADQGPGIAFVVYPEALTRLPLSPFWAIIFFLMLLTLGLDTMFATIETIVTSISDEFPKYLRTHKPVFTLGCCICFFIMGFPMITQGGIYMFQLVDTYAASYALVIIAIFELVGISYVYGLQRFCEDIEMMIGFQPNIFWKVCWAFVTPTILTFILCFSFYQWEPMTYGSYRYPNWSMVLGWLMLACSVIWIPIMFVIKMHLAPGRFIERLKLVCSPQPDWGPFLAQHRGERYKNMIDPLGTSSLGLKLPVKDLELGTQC

[2] = Plasma concentration in Sprague-Dawley rat at 10 mg/kg, po after 90 mins by LC-MS/MS analysis; format: ADME, organism-based
How it was run: (§1)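 Male SD rats (n=5) given a single oral dose of 10 mg/kg in NMP/PEG400/water (10:50:40). Plasma, total brain and CSF compound concentrations measured 90 min after dosing.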

[3] = Drug uptake in Sprague-Dawley rat brain at 10 mg/kg, po after 90 mins by LC-MS/MS analysis; format: ADME, organism-based; settings: read-out: Drug uptake; how it was run: as §1
[4] = Drug uptake in Sprague-Dawley rat CSF at 10 mg/kg, po after 90 mins by LC-MS/MS analysis; format: ADME, organism-based, Cerebrospinal fluid; settings: read-out: Drug uptake; how it was run: as §1
[5] = Unbound fraction in rat plasma at 1 uM by LC-MS/MS based equilibrium dialysis; format: ADME, cell-free
How it was run: (§2)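 Rat plasma or brain homogenate (1:6 in 0.1 M PBS pH 7.2) spiked to 1.0 µM, in triplicate. Rapid equilibrium dialysis (MWCO 8000) against PBS, shaken at 37 °C for 6 h. Matrix-matched samples quantified by LC-MS/MS. fu = receiver/donor concentration; brain value corrected for homogenate dilution.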

[6] = Unbound fraction in rat brain homogenate at 1 uM by LC-MS/MS based equilibrium dialysis; format: ADME, tissue-based; how it was run: as §2
[7] = Free drug level in rat brain homogenate at 1 uM by LC-MS/MS based equilibrium dialysis; format: ADME, tissue-based
[8] = Ratio of free drug level in rat brain homogenate at 1 uM to IC50 for inhibition of GlyT1 in primary rat cortical neurons; format: tissue-based
Rattus norvegicus [9] = test: In vivo inhibition of GlyT1 in Sprague-Dawley rat assessed as CSF glycine levels at 10 mg/kg, po administered as single dose measured after 90 mins by LC-MS/MS analysis relative to control; format: functional
How it was run: (§3)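 Male Sprague-Dawley rats (300−400 g, n = 5), fed ad libitum, dosed orally at 10 mg/kg (10 mL/kg) in NMP/PEG400/water (10:50:40), with a vehicle group (n = 5) in each study. CSF (~100 µL) taken under anaesthesia at 90 min. Glycine derivatised with Marfey's reagent, 13C2-15N-glycine internal standard, LC-MS/MS in negative ion mode. Expressed as % of vehicle; 1-way ANOVA.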

Rattus norvegicus [10] = test: In vivo inhibition of GlyT1 in Sprague-Dawley rat assessed as increase in CSF glycine levels at 10 mg/kg, po administered as single dose measured after 90 mins by LC-MS/MS analysis relative to control; format: functional; set-up: scale not given: the % may be the effect or the level left; how it was run: as §3

SMILES	pIC50 [1]	concentration at […] [2]	concentration at […] [3]	concentration at […] [4]	fraction unbound at 1 µM [5]	fraction unbound at 1 µM [6]	Drug uptake(free) [7]	Ratio [8]	Activity (Rattus norvegicus [9])	Activity (Rattus norvegicus [10])
C[C@H](Oc1ccc(C#N)cc1C(=O)N1Cc2cn(-c3ccccc3F)nc2C1)C(F)(F)F	< 5.00									
CS(=O)(=O)c1ccc(OCC2CC2)c(C(=O)N2Cc3cn(-c4ccccc4F)nc3C2)c1	< 5.00	2140 nM	605 nM	26 nM	0.047	0.017	10.3 nM	0.37	7.6 µM	110%
